Measurements published in ChEMBL document CHEMBL1139214, “Lyngbyastatin 4, a dolastatin 13 analogue with elastase and chymotrypsin inhibitory activity from the marine cyanobacterium Lyngbya confervoides” (J Nat Prod, 2007).
Activity calls are given as the source filed them. No cut-off for these calls is given here.

How the values were obtained:
[1] = target: Prothrombin (Bos taurus) (UniProt P00735); assay: Inhibition of bovine plasma thrombin upto 30 uM; assay type: cell-free
[2] = species: Sus scrofa; assay: Inhibition of porcine pancreatic trypsin upto 30 uM
Outline: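 Porcine pancreatic trypsin (1 mg/mL enzyme solution) in 50 mM Tris-HCl, 100 mM NaCl, 1 mM CaCl2, pH 7.8. Test solution added, then 2 mM Nα-benzoyl-DL-arginine 4-nitroanilide hydrochloride substrate solution. Absorbance increase at 405 nm followed for 30 min. Dose–response analysis.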

[3] = Selectivity for porcine elastase over bovine thrombin
[4] = species: Sus scrofa; assay: Selectivity for porcine elastase over porcine trypsin
[5] = Selectivity for bovine alpha chymotrypsin over human plasmin
[6] = Selectivity for bovine alpha chymotrypsin over porcine trypsin
[7] = Selectivity for porcine elastase over human plasmin
[8] = Inhibition of porcine pancreatic elastase; parameters: species or system Sus scrofa
Outline: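 Porcine pancreatic elastase (75 µg/mL enzyme solution) preincubated with compound in Tris-HCl, pH 8.0, at 30 °C for 20 min. Then 2 mM N-succinyl-Ala-Ala-Ala-p-nitroanilide substrate solution added. Absorbance increase at 405 nm read over 3–30 min. Dose–response analysis, IC50 determined.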

[9] = target: Plasminogen (Homo sapiens) (UniProt P00747); assay: Inhibition of human plasma plasmin upto 30 uM; assay type: cell-free
Chain of Plasminogen (Homo sapiens) (P00747 97-580 limits assumed): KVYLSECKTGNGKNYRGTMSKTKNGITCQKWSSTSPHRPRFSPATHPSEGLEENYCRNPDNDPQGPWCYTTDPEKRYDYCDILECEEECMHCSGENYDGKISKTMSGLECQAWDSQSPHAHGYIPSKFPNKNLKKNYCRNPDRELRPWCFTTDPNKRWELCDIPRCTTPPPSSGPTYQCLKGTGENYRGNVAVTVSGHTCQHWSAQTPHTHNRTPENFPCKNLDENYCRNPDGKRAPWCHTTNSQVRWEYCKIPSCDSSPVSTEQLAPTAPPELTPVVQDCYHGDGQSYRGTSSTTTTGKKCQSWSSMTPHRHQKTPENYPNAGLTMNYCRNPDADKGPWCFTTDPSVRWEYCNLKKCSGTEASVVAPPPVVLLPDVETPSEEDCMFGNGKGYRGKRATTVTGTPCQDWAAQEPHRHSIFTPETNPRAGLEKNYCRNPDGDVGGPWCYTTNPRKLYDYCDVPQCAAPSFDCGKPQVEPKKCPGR
Chain of Plasminogen (Homo sapiens) (P00747 581-810 limits assumed): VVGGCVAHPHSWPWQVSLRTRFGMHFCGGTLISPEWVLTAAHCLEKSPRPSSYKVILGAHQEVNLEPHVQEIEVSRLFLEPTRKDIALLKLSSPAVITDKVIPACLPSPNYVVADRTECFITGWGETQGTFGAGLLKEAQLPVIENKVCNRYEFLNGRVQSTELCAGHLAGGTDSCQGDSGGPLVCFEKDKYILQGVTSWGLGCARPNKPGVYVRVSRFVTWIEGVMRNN

[10] = Inhibition of bovine pancreatic alpha chymotrypsin; parameters: species or system Bos taurus
Outline: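 Bovine pancreatic α-chymotrypsin (1 mg/mL enzyme solution) in 50 mM Tris-HCl, 100 mM NaCl, 1 mM CaCl2, pH 7.8. Test solution added, then 2 mM N-succinyl-Gly-Gly-Phe-p-nitroanilide substrate solution. Absorbance increase at 405 nm followed for 30 min. Dose–response analysis, IC50 determined.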

[11] = species: Bos taurus; assay: Selectivity for bovine alpha chymotrypsin over bovine thrombin

With `C/C=C1\NC(=O)[C@@H](NC(=O)[C@H](CCc2ccc(O)cc2)NC(=O)[C@H](C)NC(=O)[C@H](O)COS(=O)(=O)O)[C@@H](C)OC(=O)[C@H](C(C)C)NC(=O)[C@H](Cc2ccc(O)cc2)N(C)C(=O)[C@H](Cc2ccccc2)N2C(=O)[C@H](CC[C@H]2O)NC1=O` [LYNGBYASTATIN 4] the Activity [1] was “inactive”, the Activity [2] was “inactive” and the Selectivity ratio [3] was > 1000. For the same compound, the Selectivity ratio [4] was > 1000, the Selectivity ratio [5] was > 100 and the Selectivity ratio [6] was > 100. The Selectivity ratio [7] was > 1000, the IC50 [8] was 30 nM and the Activity [9] was “inactive”. The IC50 [10] was 300 nM and the Selectivity ratio [11] was > 100.
